We go through one compound from ChEMBL document CHEMBL3616378 (J Med Chem, 2015).

A short description of data set [1]: Metabolic stability of the compound in human hepatocytes assessed as loss of compound at 2 uM. The class given is ADME, cell-based, Hepatocyte. The settings on record: read-out: Drug degradation. In a few lines: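 Hepatocytes from mouse, rat, dog and human; compound tested at 2 µM; percent loss of parent compound measured.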
Data set [2] is described as follows: Fraction unbound in human plasma. The class given is ADME, cell-free.
The nature of data set [3]: AUC (0 to 24 hrs) in Sprague-Dawley rat at 1 mg/kg, iv. The class given is ADME, organism-based. Also noted: time < 24 hr, dose 1 mg/kg, route intravenous. The note with it: in vivo. In a few lines: (§1)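 Fasted male Sprague–Dawley rats (~250 g) received a single dose of compound dissolved in water and adjusted to pH 7–7.5 with NaOH, given iv, by oral gavage or ip. Serial blood samples (11–12 per rat) were drawn from a jugular vein catheter into EDTA and kept frozen. Plasma was mixed with methanol:water (1:1) containing an analogue internal standard for analysis. Mean plasma parameters are reported.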

Data set [4] in a line: AUC (0 to 24 hrs) in Sprague-Dawley rat at 10 mg/kg, ip. The settings on record: in vivo. The class given is ADME, organism-based. On the set-up: dose 10 mg/kg, time < 24 hr, route intraperitoneal. In a few lines:
as §1

A short description of data set [5]: Tmax in Sprague-Dawley rat at 10 mg/kg, ip. The class given is ADME, organism-based. The settings on record: in vivo. In a few lines: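 Compound dissolved in water, pH adjusted to 7–7.5 with NaOH; single dose to fasted male Sprague–Dawley rats (~250 g) by oral gavage, intravenous or intraperitoneal route. Serial blood (11–12 samples per rat) from jugular vein catheter into EDTA tubes, centrifuged, frozen; 25 µL plasma mixed with methanol:water (1:1) containing analogue internal standard.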

Data set [6] in a line: Plasma concentration in Sprague-Dawley rat at 1 mg/kg, ip after 0.5 hrs. Format: ADME, organism-based. In a few lines: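 Separate experiment: single ip doses of 1, 3 and 10 mg/kg to rats, compound in water adjusted to pH 7–7.5 with NaOH; plasma (with csf) sampled at 0.5, 1 and 4 h; mean plasma concentrations ± SEM reported.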
The target in data set [7] is Metabotropic glutamate receptor 2 (Homo sapiens, UniProt Q14416). Kind of data set: Displacement of [3H]-459477 from human recombinant mGlu2 receptor expressed in AV12 cells after 90 mins by liquid scintillation counting. Format: cell-based.
Chain of Metabotropic glutamate receptor 2 (Q14416 whole entry): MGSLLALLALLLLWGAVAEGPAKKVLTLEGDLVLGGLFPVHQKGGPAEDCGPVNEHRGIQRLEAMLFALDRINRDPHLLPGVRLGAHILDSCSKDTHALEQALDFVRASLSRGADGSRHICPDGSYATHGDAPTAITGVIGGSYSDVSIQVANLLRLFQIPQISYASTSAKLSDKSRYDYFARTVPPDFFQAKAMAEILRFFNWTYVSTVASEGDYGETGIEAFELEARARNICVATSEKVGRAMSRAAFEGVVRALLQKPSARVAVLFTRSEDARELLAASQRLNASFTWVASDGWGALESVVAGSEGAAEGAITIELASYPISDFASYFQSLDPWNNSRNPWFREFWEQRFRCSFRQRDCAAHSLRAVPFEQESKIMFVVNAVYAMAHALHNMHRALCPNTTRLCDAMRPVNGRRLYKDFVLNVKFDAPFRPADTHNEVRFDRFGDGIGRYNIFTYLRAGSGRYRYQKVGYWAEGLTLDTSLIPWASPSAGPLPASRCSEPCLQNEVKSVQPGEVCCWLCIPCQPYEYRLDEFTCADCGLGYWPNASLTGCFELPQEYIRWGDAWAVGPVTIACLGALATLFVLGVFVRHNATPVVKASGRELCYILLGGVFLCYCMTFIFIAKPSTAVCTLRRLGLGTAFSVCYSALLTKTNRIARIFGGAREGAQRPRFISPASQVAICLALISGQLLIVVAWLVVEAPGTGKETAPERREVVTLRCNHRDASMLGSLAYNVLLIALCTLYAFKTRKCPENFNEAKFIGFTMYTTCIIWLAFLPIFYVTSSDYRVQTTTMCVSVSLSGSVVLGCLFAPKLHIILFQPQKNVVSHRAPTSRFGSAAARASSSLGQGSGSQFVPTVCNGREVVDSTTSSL
Data set [8] deals with Metabotropic glutamate receptor 3 (Homo sapiens, UniProt Q14832). Kind of data set: Agonist activity at human recombinant mGlu3 receptor expressed in AV12 cells assessed as stimulation of Ca2+ mobilization after 1.5 hrs by FLIPR assay. Format: functional, cell-based.
Chain of Metabotropic glutamate receptor 3 (Q14832 whole entry): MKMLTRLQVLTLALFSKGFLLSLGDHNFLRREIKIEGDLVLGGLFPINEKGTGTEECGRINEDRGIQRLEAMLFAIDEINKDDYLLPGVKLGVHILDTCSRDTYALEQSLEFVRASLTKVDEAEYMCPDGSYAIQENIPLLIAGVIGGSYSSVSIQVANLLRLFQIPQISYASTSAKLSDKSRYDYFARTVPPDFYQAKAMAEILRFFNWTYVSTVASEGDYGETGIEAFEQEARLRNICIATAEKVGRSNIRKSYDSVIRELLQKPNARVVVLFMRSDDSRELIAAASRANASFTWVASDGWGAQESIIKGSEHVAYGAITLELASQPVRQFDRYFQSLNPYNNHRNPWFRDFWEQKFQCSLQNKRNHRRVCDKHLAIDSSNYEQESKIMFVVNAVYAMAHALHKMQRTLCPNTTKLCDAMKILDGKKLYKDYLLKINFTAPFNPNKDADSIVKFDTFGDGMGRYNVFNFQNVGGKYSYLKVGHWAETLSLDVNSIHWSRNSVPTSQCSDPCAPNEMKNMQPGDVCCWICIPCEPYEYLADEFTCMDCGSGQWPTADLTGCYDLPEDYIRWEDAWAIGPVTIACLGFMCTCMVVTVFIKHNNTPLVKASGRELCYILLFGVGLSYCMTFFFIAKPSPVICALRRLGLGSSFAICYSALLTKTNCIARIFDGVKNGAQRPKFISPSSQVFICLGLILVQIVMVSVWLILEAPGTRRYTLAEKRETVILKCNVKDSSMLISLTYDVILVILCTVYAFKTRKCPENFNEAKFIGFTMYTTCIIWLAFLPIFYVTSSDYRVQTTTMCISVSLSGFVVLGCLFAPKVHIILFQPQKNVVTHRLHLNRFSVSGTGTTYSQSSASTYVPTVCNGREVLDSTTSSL
Data set [9] addresses Metabotropic glutamate receptor 1 (Homo sapiens, UniProt Q13255). Kind of data set: Agonist activity at human recombinant mGlu1 receptor expressed in AV12 cells assessed as stimulation of Ca2+ mobilization after 1 hr by FLIPR assay. Format: functional, cell-based.
The target of data set [10] is Metabotropic glutamate receptor 8 (Homo sapiens, UniProt O00222). The data set can be described thus: Agonist activity at human recombinant mGlu8 receptor expressed in AV12 cells assessed as inhibition of forskolin-stimulated cAMP production after 1 hr by fluorescence assay. The class given is functional, cell-based.
Chain of Metabotropic glutamate receptor 8 (O00222 whole entry): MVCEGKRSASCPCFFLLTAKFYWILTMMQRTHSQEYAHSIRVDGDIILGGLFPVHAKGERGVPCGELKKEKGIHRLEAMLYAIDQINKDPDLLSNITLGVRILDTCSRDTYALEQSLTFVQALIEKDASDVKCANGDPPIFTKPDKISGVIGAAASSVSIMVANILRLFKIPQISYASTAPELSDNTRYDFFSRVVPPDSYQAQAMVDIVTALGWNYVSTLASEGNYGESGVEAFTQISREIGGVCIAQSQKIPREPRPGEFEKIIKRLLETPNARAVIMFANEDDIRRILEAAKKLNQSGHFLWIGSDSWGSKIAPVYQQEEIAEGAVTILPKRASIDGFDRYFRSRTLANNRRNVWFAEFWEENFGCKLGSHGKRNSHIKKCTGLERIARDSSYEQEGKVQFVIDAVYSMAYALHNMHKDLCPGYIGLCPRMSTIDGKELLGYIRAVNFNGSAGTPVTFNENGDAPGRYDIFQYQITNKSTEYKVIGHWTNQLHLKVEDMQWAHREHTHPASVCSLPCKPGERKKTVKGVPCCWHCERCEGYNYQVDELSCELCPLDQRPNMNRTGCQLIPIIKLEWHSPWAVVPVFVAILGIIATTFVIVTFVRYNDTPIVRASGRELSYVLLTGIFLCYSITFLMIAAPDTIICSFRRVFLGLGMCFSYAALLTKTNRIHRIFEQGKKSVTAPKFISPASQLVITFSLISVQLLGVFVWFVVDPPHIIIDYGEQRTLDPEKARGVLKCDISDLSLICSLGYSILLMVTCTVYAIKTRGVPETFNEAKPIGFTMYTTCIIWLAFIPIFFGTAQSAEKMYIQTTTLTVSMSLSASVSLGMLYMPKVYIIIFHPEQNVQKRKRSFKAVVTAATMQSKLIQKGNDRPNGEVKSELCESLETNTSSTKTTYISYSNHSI
Data set [11] relates to Rattus norvegicus. The data set can be described thus: Toxicity in Sprague-Dawley rat assessed as impairment of neuromuscular coordination at 10 mg/kg, ip after 1 hr by rotarod test. Format: organism-based. The note with it: in vivo. Background: Falling from the rotarod earlier than controls is read as motor impairment.
The species named for data set [12] is Rattus norvegicus. The data set can be described thus: Toxicity in Sprague-Dawley rat assessed as impairment of neuromuscular coordination at 300 nM of cerebrospinal fluid concentration by rotarod test. Format: organism-based. The settings on record: in vivo, 0.3 µM.

One may read the fraction unbound as free concentration divided by total concentration. A lower fraction unbound goes with extensive binding. As usually defined, the AUC(0-t) is the area under the concentration-time curve up to a stated or last time point. Read a low AUC(0-t) as less exposure. For orientation: Tmax means the time from dosing to the highest level. A word on the Ki: it is the dissociation constant of the complex between target and ligand, obtained from inhibition or displacement. For orientation: EC50 means the concentration giving half of the maximal effect.

Bounds are passed on as bounds.

Chain of Metabotropic glutamate receptor 1 (Q13255 whole entry): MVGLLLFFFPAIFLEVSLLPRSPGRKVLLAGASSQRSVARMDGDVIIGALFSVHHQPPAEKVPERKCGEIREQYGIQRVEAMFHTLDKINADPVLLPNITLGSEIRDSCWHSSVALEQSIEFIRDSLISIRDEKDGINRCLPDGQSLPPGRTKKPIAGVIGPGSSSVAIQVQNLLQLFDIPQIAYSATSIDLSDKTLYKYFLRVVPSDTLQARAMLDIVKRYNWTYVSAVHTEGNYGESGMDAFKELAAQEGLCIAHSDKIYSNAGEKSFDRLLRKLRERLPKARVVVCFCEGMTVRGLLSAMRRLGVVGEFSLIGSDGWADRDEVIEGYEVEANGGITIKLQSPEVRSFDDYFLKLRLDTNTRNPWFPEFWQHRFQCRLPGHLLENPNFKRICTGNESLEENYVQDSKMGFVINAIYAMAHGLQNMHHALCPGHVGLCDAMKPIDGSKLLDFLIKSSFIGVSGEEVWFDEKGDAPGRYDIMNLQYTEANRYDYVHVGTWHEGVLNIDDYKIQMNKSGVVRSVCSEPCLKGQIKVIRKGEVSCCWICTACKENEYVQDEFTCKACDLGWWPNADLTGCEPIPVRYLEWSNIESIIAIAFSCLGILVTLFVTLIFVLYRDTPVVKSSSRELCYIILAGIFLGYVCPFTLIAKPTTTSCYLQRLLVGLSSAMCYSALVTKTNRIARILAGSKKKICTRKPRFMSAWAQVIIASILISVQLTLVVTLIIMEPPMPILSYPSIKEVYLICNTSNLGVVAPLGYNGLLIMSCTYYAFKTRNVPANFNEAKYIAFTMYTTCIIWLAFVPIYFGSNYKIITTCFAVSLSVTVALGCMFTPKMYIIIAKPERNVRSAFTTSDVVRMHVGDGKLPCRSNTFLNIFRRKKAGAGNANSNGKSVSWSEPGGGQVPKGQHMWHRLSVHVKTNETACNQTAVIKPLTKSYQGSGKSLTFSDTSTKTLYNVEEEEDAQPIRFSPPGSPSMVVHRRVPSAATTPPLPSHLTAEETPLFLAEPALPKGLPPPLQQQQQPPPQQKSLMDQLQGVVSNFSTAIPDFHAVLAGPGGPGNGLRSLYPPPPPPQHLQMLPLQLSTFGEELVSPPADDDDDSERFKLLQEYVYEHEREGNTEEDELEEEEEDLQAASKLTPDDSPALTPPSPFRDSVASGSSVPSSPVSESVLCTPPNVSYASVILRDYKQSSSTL

Regarding `N[C@@]1(C(=O)O)C[C@@H](Sc2nc[nH]n2)[C@H]2[C@H](C(=O)O)[C@H]21`, the metabolised at 2 µM in data set [1] was less than 10%. In addition, in [2], the fraction unbound is greater than 0.98. Also, the values for the AUC(0-t) at 24 h in data set [3] and in [4] were 4.91 µM·h and 43.1 µM·h, respectively. The Tmax in data set [5] stood at 30 min. Moreover, in data set [6], the concentration at 0.5 h amounted to 6 µM. Besides, the inhibitory constant (Ki) in data set [7] came to 0.144 µM. Also, the EC50 in [8] is greater than 25 µM; in [9] it was greater than 25 µM; in [10], 10.1 µM. Further, the Activity entry with Rattus norvegicus [11] and in the data set listed under Rattus norvegicus [12] was “Toxic” throughout.
